High-throughput results as filed in PubChem.
HCT116 PTEN-null – PTEN-deleted cell growth suppression; HCT116 PTEN-null viability, CellTiter-Glo, 60 h; active compounds read low; viability, % at 10 µM; hit rate 1.2% among 140,000;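 active = viability at or below a set limit, 4 SD under the median of all tested compounds, cut at about 3.7% in these data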;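 note: PTEN knockout HCT116 line with beta catenin targeted HCT116 as companion control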
SDO1 yeast rescue – sdo1-depleted yeast growth rescue; S. cerevisiae sdo1-depleted JHY4D growth rescue, OD600 30 h; active compounds read high; pdr5 snq2 efflux-pump mutant strain; hit rate 0.21% among 140,000; z-score at 10 µM;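 active = z-score above 3 at both the 24 hr and the 30 hr optical density reads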;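 note: z-score against mean and SD of all compound wells on the same plate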
Yeast growth inh – reduces growth of yeast BB579 in restrictive medium | hit rate 0.51% among 140,000 | S. cerevisiae BB579 growth, OD615, 48 h | AID 804 | inhibition, % at 10 µM;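 active = inhibition above a set limit, 3 SD over the mean compound inhibition, cut at about 44% in these data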
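test system = yeast BB579 (DeaD) | buffer or medium = restrictive CSMM-D medium | doses = single compound dose of 10 µM, 0.25% DMSO final | times = 4 h preincubation and 48 h exposure at 30 °C | technique = culture absorbance at 615 nm | benchmarks = amphotericin B 10 µg/mL, positive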
bCat KO growth – beta-catenin-lacking colon tumor cell growth suppression | hit rate 1.5% among 140,000 | HCT116 beta-catenin knockout viability, CellTiter-Glo, 60 h; active compounds read low | viability, % at 10 µM;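 active = viability at or under a set limit, the compound median less 4 SD, cut at about 6% in these data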;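 note: 0% = Hyamine 1622 control at 20 µM and 100% = untreated cell control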
Yeast life ext – yeast lifespan extension. S. cerevisiae growth with nicotinamide, OD615; deaD strain in restrictive glucose medium. inhibition of the nicotinamide effect, % at 10 µM. hit rate 0.68% among 130,000. AID 775;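 active = inhibition above a set limit, placed 3 SD over the median of all compounds, cut at about 26% in these data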;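 note: 0% = nicotinamide-treated wells and 100% = cells grown without nicotinamide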
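Assay system: engineered S. cerevisiae DeaD replicative-lifespan strain, galactose-grown log-phase cells; Buffer or medium: CSMM-D glucose medium, restrictive; Probe or stimulus: nicotinamide 1.5 mM; Compound: single dose 10 µM compound, 0.25% DMSO; Schedule: 4 h preincubation then 48 h treatment at 30 °C; Technique: OD615 measurement.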
Active calls of the source: *; / = not tested or not shown. Only some compounds are listed: those with a hit (about 2.8% of all), similar ones and a draw of the others.

SMILES	HCT116 PTEN-null	SDO1 yeast rescue	Yeast growth inh	bCat KO growth	Yeast life ext
O=C(Nc1ccccc1)Nc1cc(Cl)cc(Cl)c1	2.2*	-1.9	-18	2.0*	-11
COC(=O)c1ccc(CNC(=O)c2ccc(COc3ccccc3)cc2)cc1	98	-1.6	-30	104	1
O=C1CC(c2ccccc2)CC(O)=C1C=NCCN1CCNCC1 (stereo not drawn)	108	0.23	-18	90	35*
O=c1c2ccccc2nc2c3ccccc3c(NCCN3CCOCC3)nn12	2.5*	0.67	0	1.9*	-10
CCn1c(=O)c2c(O)cc(=O)oc2c2ccccc21	83	0.31	-2	88	42*
Cc1ccc(-c2cnc(NC(=O)c3cccc(Br)c3)s2)c(C)c1	84	-1.4	-11	86	-5
Cc1ccc(-c2cc3ccccc3nc2N2CCCC2)cc1	72	-1.5	-29	71	-9
COc1cc(NC(=O)c2ccco2)c(OC)cc1NC(=O)c1cc(OC)c(OC)c(OC)c1	83	0.07	-60	66	-9
Cc1ccc(C)c(/C(O)=C2\C(=O)C(=O)N(Cc3cccnc3)C2c2cccnc2)c1 (stereo not drawn)	97	0.4	1	102	1
CC(C)c1ccc(C2C3CSCC=C3C(C#N)=C(N)C2(C#N)C#N)cc1 (stereo not drawn)	50	-2.5	-27	38	29*
O=C(O)Cn1c(-c2ccccc2)nc2ccccc21	116	1.4	-23	103	-12
Cc1ccc(C(C)NC(=O)c2ccco2)cc1C (stereo not drawn)	97	0.05	-29	102	36
COc1ccc(C(=O)N/N=C/c2cccc3cccnc23)cc1	6	0.99	-5	4.9*	-12
O=c1cc(-c2ccco2)oc2c1ccc1ccccc12	78	0.22	11	88	-33
O=C(Nc1ccc(OC(F)(F)F)cc1)Nc1cccc([N+](=O)[O-])c1	3.5*	-2.2	-22	2.9*	-6
COc1cc(OC)nc(NC(=O)CS(=O)(=O)c2ccccc2)n1	97	-1.1	56*	96	/
COc1cccc(C(=O)/C=C/c2ccc(OCC#N)c(OC)c2)c1	2.5*	-0.99	-33	3.6*	0
CCN(CC)S(=O)(=O)c1ccc2c(c1)C(=NO)c1cc(S(=O)(=O)N(CC)CC)ccc1-2	2.8*	-1.4	-46	1.3*	/
CSC1=NSC2=NC(=O)/C(=C\c3coc4ccccc4c3=O)C(=N)N12	100	0.01	70*	101	21
CCOC(=O)c1c(NC(=O)CSc2nnc3c(Cl)cc(Cl)cn23)sc2c1CCC2	72	-0.12	-56	83	0
CC1(C)COC(c2cccc(C3=NC(C)(C)CO3)n2)=N1	98	0.52	-8	92	7
COc1ccc(Nc2nc(N3CCCC3)c3ccccc3n2)cc1	1.9*	-0.49	0	1.7*	-5
Cc1cc(CN2CCOCC2)c(O)c(C2(C)CCCCC2)c1	86	-2.4	1	80	1
COC(=O)c1cc(COc2ccc3oc(C)c(C(=O)OC(C)C)c3c2)c(C)o1	71	0.03	-32	68	5
COc1ccc(NCc2nc3ccccc3n2CCOc2ccccc2)cc1	86	-1.3	22	83	56*
SMILES	HCT116 PTEN-null	SDO1 yeast rescue	Yeast growth inh	bCat KO growth	Yeast life ext
CC(=O)OCCCNc1cc(SCc2ccco2)c2nonc2c1[N+](=O)[O-]	3.5*	-0.75	-36	2.3*	5
Cc1ccc2c(c1)c(Sc1ccccc1)c(CC(=O)O)n2C	96	0.53	-48	90	27*
O=C(Nc1ccc(Cl)cc1)c1cccs1	88	-0.13	-2	82	-7
CC(C)(C)C(=O)C(Oc1cccc2nonc12)n1cncn1 (stereo not drawn)	80	-0.87	-39	76	3
C=C(C)COc1ccc(-c2[nH]ncc2Oc2cccc(OC)c2)c(O)c1	24	-2.2	75*	17	-31
c1ccc2c(-c3nc(C4CCCCC4)no3)cc(-c3ccncc3)nc2c1	75	-0.53	-48	66	-10
COc1cc(/C=C(\C#N)c2ccccn2)ccc1OCC(=O)Nc1ccc(Br)cc1	5	0.13	-18	5.4*	1
COc1cccc(C(=O)Oc2c(CN3CCOCC3)cc(Cl)c3cccnc23)c1	1.4*	0.33	-27	1.6*	15
Cc1nn(-c2ccccc2)c(Cl)c1CN(C(=O)CCl)c1ccc(Cl)cc1	0.8*	-1.2	-16	0.8*	25
CC(=O)C1=C(c2ccc(Br)cc2)C(=O)c2ccccc2C1=O	1.4*	-1.9	-6	1.6*	-10
CN1CCN(Cn2cc(/C=C/C(=O)c3ccccc3)c3ccccc32)CC1	83	-1.9	-47	74	-23
CCC(=O)Nc1ccc(S(=O)(=O)Nc2cc(C)on2)cc1	97	0.45	-20	93	-1
CC(C)OC(=O)/C(C#N)=C/c1c[nH]c2ccccc12	79	-0.85	-56	82	-7
COc1cc(/C=C/C(=O)c2ccc(O)cc2)ccc1OCC#N	1.7*	-0.63	10	2.7*	-1
CCS(=O)(=O)N1CCC(c2nc(-c3ccc(C)cc3)no2)CC1	91	0.04	2	96	60*
O=S(=O)(Nc1cccc2ncccc12)c1cccs1	1.5*	-1.8	4	1.7*	10
O=C(Nc1ccc(Cl)cc1)/C(=C/c1cccc(O)c1)c1nc2ccccc2s1	1.9*	-2.1	-28	2.2*	-3
CCn1c(SCc2c(F)cccc2Cl)nnc1-c1ccco1	90	-0.97	-27	91	-1
N#CCCN(C(=O)COC(=O)c1ccc(S(=O)(=O)Nc2ccccc2)cc1)c1ccccc1	92	0.74	-18	82	1
CC(NC(=O)Nc1nnc(C(F)(F)F)s1)(C(F)(F)F)C(F)(F)F	1.8*	-0.76	-18	2.4*	-8
Cn1c(SCC(=O)c2ccc3c(c2)OCCO3)nnc1C1CC1	99	1.1	-1	96	/
O=C(N/N=C/c1sc2ccccc2c1O)c1ccccc1	3.7*	0.7	10	4.0*	1
O=[N+]([O-])c1cc(C(F)(F)F)ccc1Sc1nccn1Cc1ccccc1	85	-1.1	-38	89	11
CC(=O)N(Cc1c(C)nn(-c2ccccc2)c1Cl)c1ccc(Cl)cc1	58	-1.5	-4	58	16
O=[N+]([O-])c1cc(/C=N/O)ccc1Sc1ccccc1	93	-1.7	79*	86	-10
COc1ccc(-c2nnc3sc(C(C)N4C(=O)c5ccccc5C4=O)nn23)cc1 (stereo not drawn)	106	-1.6	-23	94	30*
